# CendR NRP1 mod – NRP-1/CendR interaction modulation; 360,000 compounds, 0.85% hits; O14786; FAM-RPARPAR peptide binding to NRP-1, fluorescence polarization; inhibition, % at 25 µM; AID 602438;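 active means inhibition or corrected inhibition above about 18%, plus a signal ratio from 0.5 to 1.5, limit read from the data, passing the limit was not always enough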
# PLCb3 inh – PLC-beta3 (human) inhibition, primary screen; Purified PLC-beta3, fluorogenic substrate, fluorescence; inhibition, % at 12.2 µM; 370,000 compounds, 0.18% hits; in the data active means inhibition above about 11%;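 further: 0% = median of compound wells on plate and 100% = full blocker control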
# Target sequence (Q01970 whole entry, looked up): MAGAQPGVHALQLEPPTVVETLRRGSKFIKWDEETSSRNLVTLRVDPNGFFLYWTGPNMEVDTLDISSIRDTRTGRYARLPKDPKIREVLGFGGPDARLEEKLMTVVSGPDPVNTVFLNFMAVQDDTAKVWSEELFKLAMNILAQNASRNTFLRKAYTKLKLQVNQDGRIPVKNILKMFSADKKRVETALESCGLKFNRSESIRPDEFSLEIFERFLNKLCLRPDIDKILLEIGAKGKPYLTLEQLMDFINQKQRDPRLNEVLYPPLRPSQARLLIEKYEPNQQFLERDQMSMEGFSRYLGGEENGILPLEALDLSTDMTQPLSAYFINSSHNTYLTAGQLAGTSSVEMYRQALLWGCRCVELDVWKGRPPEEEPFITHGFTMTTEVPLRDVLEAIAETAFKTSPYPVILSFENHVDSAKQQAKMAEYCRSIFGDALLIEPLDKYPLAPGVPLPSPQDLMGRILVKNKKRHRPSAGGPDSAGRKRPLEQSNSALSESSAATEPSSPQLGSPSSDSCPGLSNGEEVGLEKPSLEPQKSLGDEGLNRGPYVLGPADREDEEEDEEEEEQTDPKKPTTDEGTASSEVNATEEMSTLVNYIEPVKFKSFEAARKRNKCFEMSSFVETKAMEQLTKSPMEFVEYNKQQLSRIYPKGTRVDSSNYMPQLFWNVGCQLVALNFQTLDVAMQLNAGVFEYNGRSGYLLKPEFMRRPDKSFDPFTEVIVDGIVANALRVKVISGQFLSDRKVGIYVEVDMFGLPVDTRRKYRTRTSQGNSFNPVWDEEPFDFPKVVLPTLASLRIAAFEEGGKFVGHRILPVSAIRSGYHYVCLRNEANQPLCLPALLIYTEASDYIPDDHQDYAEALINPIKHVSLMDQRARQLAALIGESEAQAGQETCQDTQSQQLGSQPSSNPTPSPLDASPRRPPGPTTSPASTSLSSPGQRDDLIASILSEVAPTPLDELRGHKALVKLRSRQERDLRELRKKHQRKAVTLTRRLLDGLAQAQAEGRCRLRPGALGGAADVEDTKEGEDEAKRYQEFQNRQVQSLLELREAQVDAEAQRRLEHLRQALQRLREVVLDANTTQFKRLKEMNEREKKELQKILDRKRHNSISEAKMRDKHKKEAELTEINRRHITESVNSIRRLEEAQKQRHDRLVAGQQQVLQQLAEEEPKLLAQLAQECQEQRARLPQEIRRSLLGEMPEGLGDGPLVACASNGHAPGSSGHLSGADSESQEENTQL
# DDE Tn7 FP inh – disrupts Tn7 cyclic peptide binding to fibrin D-Dimer-E complex | P02675 | FP displacement of FITC-Tn7 peptide from fibrin DD(E); 0% = median of compound wells per plate | inhibition, % at 8.3 µM | 370,000 compounds, 0.13% hits;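 active means inhibition above the mean of compounds falling within the control limits plus 3 SD of them, cut at about 14% in these data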;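 further: 0% = plate median of compound wells and 100% = 10 µM Aha-Tn7 peptide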
#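 Assay system: Human clot-derived fibrin DD(E) complex | Buffer or medium: Tris/NaCl/CaCl2 buffer, pH 7.8 | Repeats: One replicate per compound | Benchmarks: Aha-Tn7 high control | Measure: % inhibition scaled between sample-field median and high-control FP | Schedule: 10 min plus 3 h, room temperature | Signal: Fluorescence polarization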
# PLC-gamma1 inh – PLC-gamma1 (human) inhibition, primary screen; P19174; purified PLC-gamma1, fluorogenic substrate, fluorescence; inhibition, % at 12.2 µM; 370,000 compounds, 0.84% hits; AID 720700; in the data active means inhibition above about 9.5%
# KLK7 zymogen act – activates the human kallikrein-7 zymogen. P49862. purified proKLK7, EDANS-DABCYL substrate fluorescence; 100% is mature enzyme control, 0% vehicle. activation, % at 7 µM. 370,000 compounds, 0.9% hits;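 active means activation above the mean of all tested compounds plus 3 SD, computed per campaign excluding outliers beyond control limits, cut at about 13% in these data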
# DDE Tn6 FP inh – inhibitors of Tn6 peptide binding to human fibrin DD(E) | Fibrin DD(E) TRITC-Tn6 fluorescence polarization displacement | inhibition, % at 8.3 µM | 370,000 compounds, 0.21% hits | AID 720509;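 active means inhibition above a per-campaign cutoff: mean of compounds within control limits plus 3 SD, cut at about 15% in these data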;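 further: 0% = median of all compound wells on the plate and 100% = blocking peptide control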
# proKLK7 act conf – proKLK7 activation, confirmation | shares compounds with KLK7 zymogen act | purified proKLK7, EDANS-DABCYL substrate fluorescence; scaled: vehicle 0, mature enzyme 100 | activation, % at 7 µM | 3,200 compounds, 68% hits | AID 686949;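 active means activation, as change over the incubation, above the mean of all tested compounds plus 3 SD, cut at about 13% in these data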
# EDANS interfere – optically interferes with EDANS-DABCYL signal, flagging KLK7 hits | 3,200 compounds, 80% hits | EDANS-DABCYL substrate fluorescence interference, no enzyme, 4 h; solvent 0%, active enzyme control 100% | shares compounds with KLK7 zymogen act | activation, % at 7 µM;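 active means activation above the all-compound mean plus 3 SD, ignoring values outside control-based bounds, cut at about 4.8% in these data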;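 further: value is the 4 h activation minus the activation read at time zero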
# K7 EDANS ctr – optically interferes with EDANS-DABCYL fluorescence, kallikrein-7 activator counter-screen; EDANS-DABCYL peptide fluorescence interference, no enzyme; shares compounds with KLK7 zymogen act; 250 compounds, 20% hits; EC50, µM;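 active means compounds that raise the fluorescence signal in this interference counterscreen, with EC50 at or below 10 µM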;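 further: intact quenched peptide substrate alone read at 355 nm excitation and 520 nm emission; signal is fluorescence gain from T0 to T4 after four hours at room temperature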
# * hit, by the source's call; i = inactive; . = not tested or not shown. Compounds with a hit are over-represented: about 3% of the library has one in this group of screens.
SMILES,CendR NRP1 mod,PLCb3 inh,DDE Tn7 FP inh,PLC-gamma1 inh,KLK7 zymogen act,DDE Tn6 FP inh,proKLK7 act conf,EDANS interfere,others
COc1cccc2[nH]c3c(=O)[nH]cnc3c12,-8.4,-220.1,2.1,-147.7,12.6*,-2.7,9.8,14.1*,
COCCNc1cc(C)nc2c3c(C)cc(C)nc3nn12,3.5,i,-5.4,i,81.2*,1.6,70.5*,62.7*,
O=C(Nc1ccc2oc(=O)c(C(=O)O)cc2c1)Oc1ccccc1,-0.2,-341.8,3.5,-251.0,100.0*,-5.0,187.3*,181.5*,
COc1ccccc1NS(=O)(=O)c1cccc(C(=O)N/N=C/c2cn(-c3ccccc3)nc2-c2ccccc2)c1,-11.4,-126.8,-7.2,-112.4,17.9*,-1.9,-50.2,-55.6,
O=C(O)CS(=O)CC(=O)NCc1cccc(C(F)(F)F)c1 (stereo unspecified),10.2,-0.4,5.0,0.4,-0.3,6.0,.,.,
COc1ccc(N2CCN(C(=O)CSc3nc4[nH]ncc4c(=O)n3-c3ccc(Br)cc3)CC2)cc1,6.2,4.4,5.5,0.8,-0.3,3.2,.,.,
S=c1[nH]nc(-c2ccco2)n1/N=C/c1ccccc1Cl,11.7,-1.9,-1.0,-0.5,-0.7,-0.3,.,.,
COc1cc(OC)c(/C=N/NC(=O)c2ccncc2)c(OC)c1,-18.5,-17.8,-0.4,-10.8,13.8*,9.6,7.6,9.1*,
Cc1cccn2c(=O)c3cc(C(=O)N4CCOCC4)n(C)c3nc12,10.5,i,6.6,-370.7,19.5*,6.7,46.3*,35.2*,K7 EDANS ctr=>69.5
Nc1ccc(Cl)cc1C(=O)OCC(=O)NC1CCS(=O)(=O)C1 (stereo unspecified),-4.4,-382.9,7.7,-263.8,13.9*,2.3,22.5*,18.6*,K7 EDANS ctr=i
COc1cc(C(c2c(O)nc(SC)[nH]c2=O)c2c(O)nc(SC)[nH]c2=O)cc(OC)c1OC,1.5,-7.4,2.4,-2.2,-0.6,9.0,.,.,
COc1cccc(C(=O)N2CCC(Oc3cccnc3)CC2)c1,.,2.2,5.6,1.4,-0.1,-0.8,.,.,
c1ccc2c(c1)NC1(CCCCC1)n1c-2nc2ccccc21,-7.7,i,-11.9,i,63.3*,-1.1,7.3,12.1*,
O=C(NNC(=O)C1CCN(S(=O)(=O)c2ccc(Cl)cc2)CC1)c1ccc(Cl)cc1,3.1,0.0,-6.3,1.8,-0.1,-7.6,.,.,
O=C(Nc1ccccc1)Nc1sccc1-c1nc2ccccc2s1,-30.6,-348.4,1.5,-303.5,34.7*,-0.9,-212.1,-177.1,
Cc1ccc(CNCC(O)(c2ccccc2)c2ccc(Cl)cc2)cc1 (stereo unspecified),2.2,4.9,-0.4,2.4,1.1,1.5,.,.,
CCC[C@H]1[C@@H](O)CC[C@@]23CCCN2C(=O)CCC[C@@H]13,.,-1.4,2.2,2.2,.,5.1,.,.,
COc1ccc2cc3cc(C(=O)NCc4cccnc4)oc3nc2c1,3.6,i,-4.4,i,45.5*,-3.9,53.6*,53.4*,
COc1ccc(C(=O)Nc2ccc(NC(=O)c3ccco3)c(Cl)c2)cc1OC,7.1,5.7,2.7,-5.3,15.7*,-3.8,1.6,3.8,
CCc1c(C)nc(SCC(=O)CC(=O)OC(C)C)c(C#N)c1C,17.1,-47.9,-0.8,-38.7,48.2*,-2.6,26.5*,24.1*,
O=C(COC(=O)Cc1ccc(Br)cc1)NCc1cccs1,12.5,-0.5,-2.8,0.4,-0.6,0.9,.,.,
COc1ccc2cc3cc(C(=O)NC(C)C)oc3nc2c1,11.9,i,-7.6,i,34.5*,-2.2,78.1*,83.0*,
CCc1cc2c(=O)c(Oc3ccccc3F)c(C)oc2c(CN(C)C)c1O,-14.6,i,-3.8,i,63.4*,-3.6,72.1*,74.3*,
CNc1cncc(-c2ccc(OC)c(OC)c2)n1,13.7,-234.7,-15.1,-192.3,6.8,-1.8,.,.,
COC(=O)[C@H](CC(C)C)N(CCCc1cn(CC2CCCCC2)nn1)S(=O)(=O)c1ccccc1Br,.,-0.1,-2.1,0.8,0.7,-3.8,.,.,
SMILES,CendR NRP1 mod,PLCb3 inh,DDE Tn7 FP inh,PLC-gamma1 inh,KLK7 zymogen act,DDE Tn6 FP inh,proKLK7 act conf,EDANS interfere,others
COC(=O)Cn1c(=NC(=O)c2cc(-c3cccs3)nc3ccccc23)sc2cc(S(N)(=O)=O)ccc21,-25.2,i,-0.6,i,-82.7,-0.6,.,.,
CC(C)CN1CN2Cc3ccccc3C2CS1(=O)=O (stereo unspecified),.,-14.1,8.1,-6.2,-0.5,-2.6,.,.,
O=C1C(=O)N(O)C2CCCCC2N1O (stereo unspecified),-0.9,0.9,8.8,1.6,-0.1,-2.2,.,.,
Cc1ccc(-n2c(COc3ccccc3)nnc2SCC(=O)Nc2ccccc2-c2ccccc2)cc1,.,3.4,5.9,2.1,0.8,-2.2,.,.,
Nc1nc2nc(-c3cccs3)cc(C(F)(F)F)n2n1,7.6,i,-1.8,i,81.8*,2.5,74.7*,78.4*,
COCC(=O)Nc1ccc(-c2cn3cccnc3n2)cc1,-10.1,i,4.2,i,25.2*,-13.3,62.7*,80.8*,
COc1ccc(-c2cc(C(F)F)n3ncc(C(=O)N4CCN(C)CC4)c3n2)cc1,5.8,i,1.4,i,15.3*,0.1,-4.0,-12.8,
COc1cc2cnc(C3=CCCCC3)cc2cc1OC,7.5,-86.0,-4.5,-62.6,5.0,-15.1,.,.,
CCCn1c(-c2ccc[nH]c2=O)nc2cc(C)c(C)cc21,4.8,i,-7.9,i,18.4*,-1.2,38.1*,40.5*,
Nc1ccc2nc(-c3ccccc3)sc2c1,-6.3,i,2.9,i,63.2*,-4.4,62.8*,68.0*,
CNC(=O)c1ccc(Nc2nnc(-c3ccc(C(N)=O)cc3)c3ccccc23)cc1,-5.2,-301.9,-6.7,-213.1,132.8*,-5.7,7.2,108.3*,
CCC(=O)c1cc2c(C)cc(=O)oc2c(C)c1OC(=O)C(C)C,9.8,-52.3,-9.4,-45.8,139.3*,-5.7,154.9*,178.7*,
CCOC(=O)CC(=O)Nc1cc2ccc(OC)c(OC)c2cc1C(=O)OCC,-11.0,i,-6.7,i,15.6*,4.4,-23.5,-24.6,

# Assay outcomes: PubChem, several laboratories
